According to ChEMBL document CHEMBL5653631, “A Potent and Selective ULK1 Inhibitor Suppresses Autophagy and Sensitizes Cancer Cells to Nutrient Stress” (iScience, 2018):
Values belong to the compound of their own block, whether it stands above or below them.

How the values were obtained:
[1] = target: 3-phosphoinositide-dependent protein kinase 1 (Homo sapiens) (UniProt O15530); assay: Inhibition of human recombinant PDK1 at 500 nM related to control ULK1
[2] = target: MAP kinase-activated protein kinase 2 (Homo sapiens) (UniProt P49137); assay: Inhibition of human recombinant MAPKAPK2 at 500 nM related to control ULK1
[3] = target: Calcium/calmodulin-dependent protein kinase type II subunit beta (Homo sapiens) (UniProt Q13554); assay: Inhibition of human recombinant CaMK2b at 500 nM related to control ULK1
[4] = target: Receptor-interacting serine/threonine-protein kinase 2 (Homo sapiens) (UniProt O43353); assay: Inhibition of human recombinant RIPK2 at 500 nM in presence of ATP by radiometric assay relative to control
[5] = target: Tyrosine-protein kinase Blk (Homo sapiens) (UniProt P51451); assay: Inhibition of human recombinant BLK at 500 nM in presence of ATP by radiometric assay relative to control
How it was run: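 Part of a radiometric in vitro activity panel of 327 recombinant human kinases. Each kinase was tested in duplicate at one inhibitor concentration. Activity remaining was expressed as a percentage of the vehicle control, and percent inhibition was taken as 100 minus that value.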

[6] = target: Serine/threonine-protein kinase 32B (Homo sapiens) (UniProt Q9NY57); assay: Inhibition of human recombinant YANK2 at 500 nM in presence of ATP by radiometric assay relative to control
[7] = target: Serine/threonine-protein kinase MRCK alpha (Homo sapiens) (UniProt Q5VT25); assay: Inhibition of human recombinant MRCKa at 500 nM in presence of ATP by radiometric assay relative to control
[8] = target: Vascular endothelial growth factor receptor 3 (Homo sapiens) (UniProt P35916); assay: Inhibition of human recombinant FLT4 at 15 nM in presence of ATP by radiometric assay relative to control
[9] = target: Serine/threonine-protein kinase WNK1 (Homo sapiens) (UniProt Q9H4A3); assay: Inhibition of human recombinant Wnk1 at 15 nM related to control ULK1
[10] = target: Misshapen-like kinase 1 (Homo sapiens) (UniProt Q8N4C8); assay: Inhibition of human recombinant MINK at 15 nM in presence of ATP by radiometric assay relative to control
[11] = target: Serine/threonine-protein kinase 33 (Homo sapiens) (UniProt Q9BYT3); assay: Inhibition of human recombinant STK33 at 15 nM in presence of ATP by radiometric assay relative to control
[12] = target: T1, NUAK family SNF1-like kinase 2 (Homo sapiens) (UniProt Q9H093); assay: Inhibition of human recombinant NuaK2 at 15 nM in presence of ATP by radiometric assay relative to control
T1 sequence (whole entry): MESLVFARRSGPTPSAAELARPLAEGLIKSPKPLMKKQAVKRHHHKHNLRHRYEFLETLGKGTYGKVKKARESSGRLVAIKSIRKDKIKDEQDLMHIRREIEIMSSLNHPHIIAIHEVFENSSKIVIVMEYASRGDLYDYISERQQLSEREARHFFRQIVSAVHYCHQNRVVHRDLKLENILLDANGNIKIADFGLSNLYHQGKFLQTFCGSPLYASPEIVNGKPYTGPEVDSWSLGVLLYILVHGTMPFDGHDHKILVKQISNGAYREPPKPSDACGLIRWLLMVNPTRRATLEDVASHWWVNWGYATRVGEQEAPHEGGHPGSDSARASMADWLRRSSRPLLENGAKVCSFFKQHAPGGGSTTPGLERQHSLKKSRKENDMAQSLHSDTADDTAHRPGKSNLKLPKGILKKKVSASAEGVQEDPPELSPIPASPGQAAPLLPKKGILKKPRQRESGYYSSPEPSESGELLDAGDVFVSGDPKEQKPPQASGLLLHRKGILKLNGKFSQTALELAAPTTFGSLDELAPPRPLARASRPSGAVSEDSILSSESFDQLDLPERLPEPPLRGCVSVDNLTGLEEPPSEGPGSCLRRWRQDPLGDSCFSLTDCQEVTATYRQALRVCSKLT

[13] = target: MAP kinase-interacting serine/threonine-protein kinase 2 (Homo sapiens, UniProt Q9HBH9); assay: Inhibition of human recombinant MNK2 at 15 nM related to control ULK1
[14] = target: T2, Activin receptor type-1 (Homo sapiens) (UniProt Q04771); assay: Inhibition of human recombinant ALK2 at 15 nM related to control ULK1
T2 sequence (whole entry): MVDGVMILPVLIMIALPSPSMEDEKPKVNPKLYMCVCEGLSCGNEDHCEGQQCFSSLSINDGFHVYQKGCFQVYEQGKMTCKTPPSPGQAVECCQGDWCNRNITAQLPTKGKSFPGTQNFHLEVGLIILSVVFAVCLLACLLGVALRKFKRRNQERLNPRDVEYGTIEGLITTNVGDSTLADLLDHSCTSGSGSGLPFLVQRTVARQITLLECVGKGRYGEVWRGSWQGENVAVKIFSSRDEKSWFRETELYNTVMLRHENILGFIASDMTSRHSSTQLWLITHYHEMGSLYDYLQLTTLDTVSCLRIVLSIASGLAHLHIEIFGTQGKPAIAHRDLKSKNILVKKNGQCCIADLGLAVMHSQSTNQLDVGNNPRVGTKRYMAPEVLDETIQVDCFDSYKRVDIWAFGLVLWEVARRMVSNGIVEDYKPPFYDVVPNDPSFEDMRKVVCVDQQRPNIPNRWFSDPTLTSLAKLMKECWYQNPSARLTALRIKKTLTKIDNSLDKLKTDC
How it was run: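 Panel of 327 recombinant human kinases, each assayed in vitro by radiometric activity assay in duplicate at a single inhibitor concentration per compound, chosen with reference to its ULK1 inhibition. Activity remaining was expressed as percent of vehicle control, and percent inhibition was calculated as 100 minus percent activity remaining.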

[15] = target: Calcium/calmodulin-dependent protein kinase type 1B (Homo sapiens) (UniProt Q6P2M8); assay: Inhibition of human recombinant CaMK1b at 40 nM in presence of ATP by radiometric assay relative to control
[16] = target: T3, Phosphorylase b kinase gamma catalytic chain, liver/testis isoform (Homo sapiens) (UniProt P15735); assay: Inhibition of human recombinant PHKg2 at 40 nM in presence of ATP by radiometric assay relative to control
T3 sequence (whole entry): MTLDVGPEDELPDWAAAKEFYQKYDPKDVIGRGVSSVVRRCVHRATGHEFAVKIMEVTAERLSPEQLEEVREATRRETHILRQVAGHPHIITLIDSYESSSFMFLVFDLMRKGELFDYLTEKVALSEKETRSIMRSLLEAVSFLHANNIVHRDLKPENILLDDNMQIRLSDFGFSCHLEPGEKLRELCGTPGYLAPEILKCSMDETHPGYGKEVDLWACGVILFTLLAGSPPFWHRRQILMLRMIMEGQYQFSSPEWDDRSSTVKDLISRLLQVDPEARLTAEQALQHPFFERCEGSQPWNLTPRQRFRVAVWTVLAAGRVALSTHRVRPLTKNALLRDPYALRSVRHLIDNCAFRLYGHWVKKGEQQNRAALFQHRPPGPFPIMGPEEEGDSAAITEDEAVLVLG

Serine/threonine-protein kinase 32B (Homo sapiens), sequence (Q9NY57 whole entry): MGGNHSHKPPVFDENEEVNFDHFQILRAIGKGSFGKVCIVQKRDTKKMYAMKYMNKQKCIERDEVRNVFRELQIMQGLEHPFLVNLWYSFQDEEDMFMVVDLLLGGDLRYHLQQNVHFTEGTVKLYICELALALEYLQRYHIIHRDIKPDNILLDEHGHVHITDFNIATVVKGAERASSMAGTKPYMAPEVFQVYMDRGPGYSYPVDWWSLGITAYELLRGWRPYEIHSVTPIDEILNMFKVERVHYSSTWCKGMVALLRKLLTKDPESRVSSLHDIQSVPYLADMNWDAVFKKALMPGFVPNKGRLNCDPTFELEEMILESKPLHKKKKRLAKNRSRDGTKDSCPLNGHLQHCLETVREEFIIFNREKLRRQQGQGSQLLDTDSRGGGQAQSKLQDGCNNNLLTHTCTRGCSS
Vascular endothelial growth factor receptor 3 (Homo sapiens), sequence (P35916 whole entry): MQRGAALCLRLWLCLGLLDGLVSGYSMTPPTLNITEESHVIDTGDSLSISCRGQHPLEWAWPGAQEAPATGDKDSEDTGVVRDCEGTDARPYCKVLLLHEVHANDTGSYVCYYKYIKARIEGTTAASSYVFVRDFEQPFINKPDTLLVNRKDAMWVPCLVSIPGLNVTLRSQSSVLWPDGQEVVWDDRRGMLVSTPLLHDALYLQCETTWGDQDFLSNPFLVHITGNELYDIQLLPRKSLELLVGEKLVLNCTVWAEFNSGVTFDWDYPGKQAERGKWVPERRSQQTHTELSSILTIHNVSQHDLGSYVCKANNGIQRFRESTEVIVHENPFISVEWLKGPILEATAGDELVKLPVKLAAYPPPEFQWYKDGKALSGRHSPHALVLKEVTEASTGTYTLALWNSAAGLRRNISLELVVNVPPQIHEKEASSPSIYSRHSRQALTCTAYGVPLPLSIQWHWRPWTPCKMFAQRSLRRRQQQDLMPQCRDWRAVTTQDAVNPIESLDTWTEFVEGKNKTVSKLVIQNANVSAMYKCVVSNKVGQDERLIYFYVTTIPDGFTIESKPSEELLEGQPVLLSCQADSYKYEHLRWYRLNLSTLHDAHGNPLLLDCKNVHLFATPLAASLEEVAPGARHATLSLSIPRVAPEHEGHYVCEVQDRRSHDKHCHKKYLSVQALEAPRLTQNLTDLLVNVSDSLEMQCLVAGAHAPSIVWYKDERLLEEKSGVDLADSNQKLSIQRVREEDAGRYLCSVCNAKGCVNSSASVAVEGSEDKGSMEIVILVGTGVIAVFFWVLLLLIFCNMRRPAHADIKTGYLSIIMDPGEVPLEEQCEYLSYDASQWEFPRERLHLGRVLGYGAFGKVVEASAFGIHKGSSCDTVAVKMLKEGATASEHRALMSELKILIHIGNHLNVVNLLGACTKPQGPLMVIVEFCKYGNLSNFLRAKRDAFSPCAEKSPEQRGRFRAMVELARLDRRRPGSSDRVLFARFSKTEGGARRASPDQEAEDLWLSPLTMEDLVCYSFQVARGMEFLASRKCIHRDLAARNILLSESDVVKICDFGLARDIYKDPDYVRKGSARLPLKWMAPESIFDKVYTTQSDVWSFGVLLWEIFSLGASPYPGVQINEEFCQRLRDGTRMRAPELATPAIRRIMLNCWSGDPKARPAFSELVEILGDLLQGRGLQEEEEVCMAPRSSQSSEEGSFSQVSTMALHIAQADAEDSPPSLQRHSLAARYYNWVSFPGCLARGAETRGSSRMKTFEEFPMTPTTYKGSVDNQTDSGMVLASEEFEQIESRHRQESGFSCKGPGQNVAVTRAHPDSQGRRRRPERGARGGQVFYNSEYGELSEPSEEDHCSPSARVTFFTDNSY
Tyrosine-protein kinase Blk (Homo sapiens), sequence (P51451 2-505 limits assumed): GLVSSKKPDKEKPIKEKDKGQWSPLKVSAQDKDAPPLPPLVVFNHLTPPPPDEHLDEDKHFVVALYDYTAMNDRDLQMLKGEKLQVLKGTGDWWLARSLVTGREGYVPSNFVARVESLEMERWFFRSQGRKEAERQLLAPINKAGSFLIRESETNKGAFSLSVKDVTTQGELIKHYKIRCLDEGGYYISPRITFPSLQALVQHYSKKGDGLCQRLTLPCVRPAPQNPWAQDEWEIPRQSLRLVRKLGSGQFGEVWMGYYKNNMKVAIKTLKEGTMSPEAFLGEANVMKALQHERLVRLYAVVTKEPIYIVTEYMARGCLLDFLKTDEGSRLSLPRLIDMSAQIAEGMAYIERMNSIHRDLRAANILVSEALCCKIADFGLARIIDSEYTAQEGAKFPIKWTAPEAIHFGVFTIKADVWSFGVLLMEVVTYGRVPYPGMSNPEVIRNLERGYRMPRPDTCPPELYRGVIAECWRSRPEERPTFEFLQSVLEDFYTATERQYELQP
Calcium/calmodulin-dependent protein kinase type II subunit beta (Homo sapiens), sequence (Q13554 whole entry): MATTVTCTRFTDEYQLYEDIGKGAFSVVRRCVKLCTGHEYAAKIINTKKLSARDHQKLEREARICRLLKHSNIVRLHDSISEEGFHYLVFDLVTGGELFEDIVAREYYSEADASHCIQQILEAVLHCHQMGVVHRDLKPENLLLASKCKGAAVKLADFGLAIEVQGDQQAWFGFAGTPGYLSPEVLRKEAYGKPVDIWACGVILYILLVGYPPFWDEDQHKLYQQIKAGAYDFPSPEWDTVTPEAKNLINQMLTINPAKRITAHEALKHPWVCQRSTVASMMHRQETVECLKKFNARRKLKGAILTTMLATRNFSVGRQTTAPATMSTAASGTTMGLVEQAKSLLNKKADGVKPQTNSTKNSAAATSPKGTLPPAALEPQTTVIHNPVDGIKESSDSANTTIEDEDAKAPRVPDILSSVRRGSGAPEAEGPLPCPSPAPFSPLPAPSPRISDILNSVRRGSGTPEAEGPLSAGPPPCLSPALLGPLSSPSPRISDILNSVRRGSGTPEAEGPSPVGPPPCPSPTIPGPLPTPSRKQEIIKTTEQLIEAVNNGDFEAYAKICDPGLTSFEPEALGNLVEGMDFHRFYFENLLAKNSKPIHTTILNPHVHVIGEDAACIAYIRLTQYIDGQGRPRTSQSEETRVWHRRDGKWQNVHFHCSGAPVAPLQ
Misshapen-like kinase 1 (Homo sapiens), sequence (Q8N4C8 whole entry, looked up): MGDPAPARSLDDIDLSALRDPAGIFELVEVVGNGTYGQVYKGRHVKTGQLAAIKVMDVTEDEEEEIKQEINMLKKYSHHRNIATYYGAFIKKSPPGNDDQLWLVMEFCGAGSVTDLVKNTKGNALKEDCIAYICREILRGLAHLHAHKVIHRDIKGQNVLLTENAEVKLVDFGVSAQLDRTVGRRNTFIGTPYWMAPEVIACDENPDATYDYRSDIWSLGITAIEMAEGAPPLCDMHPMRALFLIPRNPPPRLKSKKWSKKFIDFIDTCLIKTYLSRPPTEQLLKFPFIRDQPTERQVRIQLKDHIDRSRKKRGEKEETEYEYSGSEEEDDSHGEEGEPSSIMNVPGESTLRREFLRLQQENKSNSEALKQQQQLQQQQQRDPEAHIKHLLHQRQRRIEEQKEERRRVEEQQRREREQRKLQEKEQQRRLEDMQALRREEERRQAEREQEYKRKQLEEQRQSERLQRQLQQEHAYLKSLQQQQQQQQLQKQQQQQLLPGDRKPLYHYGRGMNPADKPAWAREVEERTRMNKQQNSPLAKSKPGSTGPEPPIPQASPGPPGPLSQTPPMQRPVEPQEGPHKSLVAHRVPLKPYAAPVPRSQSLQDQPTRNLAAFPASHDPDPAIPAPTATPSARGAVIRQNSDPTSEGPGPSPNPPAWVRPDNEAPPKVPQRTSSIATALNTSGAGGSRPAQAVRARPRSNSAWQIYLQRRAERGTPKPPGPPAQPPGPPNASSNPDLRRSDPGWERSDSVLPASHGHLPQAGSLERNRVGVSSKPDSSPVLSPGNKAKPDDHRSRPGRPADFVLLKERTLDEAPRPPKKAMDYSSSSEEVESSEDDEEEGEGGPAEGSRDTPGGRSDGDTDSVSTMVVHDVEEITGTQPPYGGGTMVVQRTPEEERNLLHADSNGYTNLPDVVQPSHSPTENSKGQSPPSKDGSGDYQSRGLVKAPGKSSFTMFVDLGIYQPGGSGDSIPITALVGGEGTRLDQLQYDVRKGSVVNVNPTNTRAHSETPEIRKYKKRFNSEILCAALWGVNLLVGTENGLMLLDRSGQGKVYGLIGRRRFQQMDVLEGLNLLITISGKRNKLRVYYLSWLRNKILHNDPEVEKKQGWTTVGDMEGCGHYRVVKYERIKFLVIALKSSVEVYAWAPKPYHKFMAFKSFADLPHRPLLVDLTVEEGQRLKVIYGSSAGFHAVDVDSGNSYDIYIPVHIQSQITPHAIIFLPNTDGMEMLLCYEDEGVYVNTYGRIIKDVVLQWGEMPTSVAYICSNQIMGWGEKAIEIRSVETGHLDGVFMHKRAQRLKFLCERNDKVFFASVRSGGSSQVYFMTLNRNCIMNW
Calcium/calmodulin-dependent protein kinase type 1B (Homo sapiens), sequence (Q6P2M8 whole entry, canonical isoform): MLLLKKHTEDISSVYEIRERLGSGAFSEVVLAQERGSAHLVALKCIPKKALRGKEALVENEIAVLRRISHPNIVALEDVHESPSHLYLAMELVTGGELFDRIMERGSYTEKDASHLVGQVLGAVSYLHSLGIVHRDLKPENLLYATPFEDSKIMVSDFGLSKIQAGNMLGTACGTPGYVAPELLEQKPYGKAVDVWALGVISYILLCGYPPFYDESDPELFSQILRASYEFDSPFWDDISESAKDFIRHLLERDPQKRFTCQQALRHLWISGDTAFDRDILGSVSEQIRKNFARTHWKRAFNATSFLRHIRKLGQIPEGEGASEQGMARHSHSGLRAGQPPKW
MAP kinase-activated protein kinase 2 (Homo sapiens), sequence (P49137 whole entry, looked up): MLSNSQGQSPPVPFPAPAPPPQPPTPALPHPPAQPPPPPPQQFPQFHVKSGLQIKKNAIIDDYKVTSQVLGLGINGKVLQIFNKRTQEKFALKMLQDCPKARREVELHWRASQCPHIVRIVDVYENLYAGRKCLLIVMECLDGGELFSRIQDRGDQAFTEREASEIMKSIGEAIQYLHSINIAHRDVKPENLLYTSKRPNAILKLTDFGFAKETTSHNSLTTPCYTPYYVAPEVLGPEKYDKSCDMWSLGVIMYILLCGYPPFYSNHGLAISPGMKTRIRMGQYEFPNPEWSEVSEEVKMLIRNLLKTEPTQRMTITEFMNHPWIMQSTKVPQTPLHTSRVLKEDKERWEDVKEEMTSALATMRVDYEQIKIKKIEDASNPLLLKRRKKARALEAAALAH

- fold change (FC) [1]: 0.05
- fold change (FC) [2]: 0
- fold change (FC) [3]: 0
- inhibition [4]: 0%
- inhibition [5]: 29%
- inhibition [6]: 2%
- inhibition [7]: 7%
SMILES: CNC(=O)c1ccccc1Oc1nc(Nc2cc(OC)c(OC)c(OC)c2)ncc1Br

- inhibition [8]: 35%
- fold change (FC) [9]: 0.05
- inhibition [10]: 4%
- inhibition [11]: 16%
- inhibition [12]: 18%
- fold change (FC) [13]: 0.3
- fold change (FC) [14]: 0.3
SMILES: CC(C)[C@H](NC(=O)c1cc(-c2cnn3cc(-c4ccc(OCCN5CCCCC5)cc4)cnc23)cs1)C(F)(F)F

- inhibition [15]: 0%
- inhibition [16]: 0%
SMILES: O=C(N[C@@H](C1CC1)C(F)(F)F)c1cc(-c2cnn3cc(-c4ccc(F)cc4)cnc23)cs1
